{
  "source": "ChEMBL document CHEMBL1131599",
  "about": "“Synthesis of C3 heteroatom-substituted azetidinones that display potent cholesterol absorption inhibitory activity” (1998)",
  "key": {"[1]": {"experiment": "Percent reduction of liver cholesterol ester levels after po administration of compound in cholesterol fed hamsters at a dose 10 mg/kg/day", "type": "functional", "settings": "Cricetulus griseus", "in_short": "(§1)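 Cholesterol-fed hamsters were dosed orally for 7 days, with doses in mg/kg/day. The value is % inhibition at the stated dose, or an ED50 in mg/kg/day, with n = 4 animals per compound.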"}, "[2]": {"experiment": "Ability to inhibit liver cholesterol ester was determined in cholesterol fed hamsters", "type": "functional, Cricetulus griseus", "in_short": "as §1"}, "[3]": {"experiment": "Percent reduction of liver cholesterol ester levels after po administration of compound in cholesterol fed hamsters at a dose 1 mg/kg/day", "type": "functional, Cricetulus griseus", "settings": "for inhibition in vivo at 1 mg/kg/day: Cricetulus griseus, Liver, po", "in_short": "as §1"}, "[4]": {"experiment": "Percent reduction of liver cholesterol ester levels after po administration of compound in cholesterol fed hamsters at a dose 3 mg/kg/day", "type": "functional", "settings": "Cricetulus griseus", "in_short": "as §1"}, "[5]": {"experiment": "Percent reduction of liver cholesterol ester levels after po administration of compound in cholesterol fed hamsters at a dose 25 mg/kg/day", "type": "functional", "settings": "Cricetulus griseus", "in_short": "(§2)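 Cholesterol-fed hamsters received the compound orally once daily for 7 days, with dose expressed as mg/kg/day. Four animals per compound. Values are reported as % inhibition at the given dose, or as an ED50 in mg/kg/day.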"}, "[6]": {"experiment": "Percent reduction of Liver cholesterol ester levels after peroral administration in cholesterol fed hamsters", "type": "functional, Cricetulus griseus", "in_short": "as §1"}, "[7]": {"experiment": "Percent reduction of Liver cholesterol ester levels after peroral administration in cholesterol fed hamsters at a dose 10 mg/kg/day", "type": "functional", "settings": "Cricetulus griseus, route oral", "in_short": "as §1"}, "[8]": {"experiment": "Percent reduction of liver cholesterol ester levels after po administration of compound in cholesterol fed hamsters.", "type": "functional, Cricetulus griseus", "in_short": "as §2"}},
  "data": [
    {"compound": "COc1ccc([C@H]2C(SCCc3ccccc3)C(=O)N2c2ccccc2)cc1", "note": "(stereo partly specified)", "values": [
      {"measurement": "inhibition in vivo at 10 mg/kg/day", "setting": "[1]", "value": -31, "unit": "%"}
    ]},
    {"compound": "COc1ccc([C@@H]2[C@H]([S+]([O-])CCc3ccccc3)C(=O)N2c2ccccc2)cc1", "note": "(stereo partly specified)", "values": [
      {"measurement": "ED50", "setting": "[2]", "value": 0.58, "unit": "mg/kg/day"},
      {"measurement": "inhibition in vivo at 1 mg/kg/day", "setting": "[3]", "value": 58, "unit": "%"},
      {"measurement": "inhibition in vivo at 3 mg/kg/day", "setting": "[4]", "value": 78, "unit": "%"}
    ]},
    {"compound": "COc1ccc([C@@H]2[C@@H](P(=O)(O)CCc3ccccc3)C(=O)N2c2ccccc2)cc1", "values": [
      {"measurement": "inhibition in vivo at 25 mg/kg/day", "setting": "[5]", "value": 0, "unit": "%"}
    ]},
    {"compound": "COc1ccc([C@@H]2[C@H](SCCc3ccccc3)C(=O)N2c2ccccc2)cc1", "values": [
      {"measurement": "inhibition in vivo at 10 mg/kg/day", "setting": "[1]", "value": 31, "unit": "%"}
    ]},
    {"compound": "COc1ccc([C@@H]2C(SCCc3ccccc3)C(=O)N2c2ccccc2)cc1", "note": "(stereo partly specified)", "values": [
      {"measurement": "inhibition in vivo at 25 mg/kg/day", "setting": "[5]", "value": 97, "unit": "%"}
    ]},
    {"compound": "COc1ccc([C@@H]2[C@H](C(O)CCc3ccccc3)C(=O)N2c2ccccc2)cc1", "note": "(stereo partly specified)", "values": [
      {"measurement": "ED50", "setting": "[6]", "value": 0.4, "unit": "mg/kg/day"}
    ]},
    {"compound": "COc1ccc([C@@H]2[C@@H](CCP(=O)(OC)c3ccccc3)C(=O)N2c2ccccc2)cc1", "note": "(stereo partly specified)", "values": [
      {"measurement": "inhibition in vivo at 25 mg/kg/day", "setting": "[5]", "value": 0, "unit": "%"}
    ]},
    {"compound": "COc1ccc([C@@H]2[C@@H](CCP(=O)(O)c3ccccc3)C(=O)N2c2ccccc2)cc1", "values": [
      {"measurement": "inhibition in vivo at 25 mg/kg/day", "setting": "[5]", "value": 0, "unit": "%"}
    ]},
    {"compound": "COc1ccc([C@@H]2[C@@H](CCC(O)c3ccccc3)C(=O)N2c2ccccc2)cc1", "note": "(stereo partly specified)", "values": [
      {"measurement": "ED50", "setting": "[6]", "value": 0.9, "unit": "mg/kg/day"}
    ]},
    {"compound": "COc1ccc([C@@H]2[C@@H](CCS(=O)(=O)c3ccccc3)C(=O)N2c2ccccc2)cc1", "values": [
      {"measurement": "inhibition in vivo at 10 mg/kg/day", "setting": "[1]", "value": 23, "unit": "%"}
    ]},
    {"compound": "COc1ccc([C@@H]2[C@@H](CCSc3ccccc3)C(=O)N2c2ccccc2)cc1", "values": [
      {"measurement": "inhibition in vivo at 10 mg/kg/day", "setting": "[7]", "value": 0, "unit": "%"}
    ]},
    {"compound": "O=C1[C@H]([S+]([O-])CCc2ccccc2)[C@@H](c2ccc(O)cc2)N1c1ccc(F)cc1", "note": "(stereo partly specified)", "values": [
      {"measurement": "inhibition in vivo at 1 mg/kg/day", "setting": "[3]", "value": 82, "unit": "%"},
      {"measurement": "inhibition in vivo at 10 mg/kg/day", "setting": "[1]", "value": 56, "unit": "%"}
    ]},
    {"compound": "COc1ccc([C@@H]2[C@@H](CC[S+]([O-])c3ccccc3)C(=O)N2c2ccccc2)cc1", "note": "(stereo partly specified)", "values": [
      {"measurement": "inhibition in vivo at 10 mg/kg/day", "setting": "[1]", "value": 21, "unit": "%"}
    ]},
    {"compound": "O=C1[C@H](SCCc2ccccc2)[C@@H](c2ccc(O)cc2)N1c1ccc(F)cc1", "values": [
      {"measurement": "inhibition in vivo at 1 mg/kg/day", "setting": "[3]", "value": 83, "unit": "%"}
    ]},
    {"compound": "COc1ccc([C@@H]2C([S+]([O-])CCc3ccccc3)C(=O)N2c2ccccc2)cc1", "note": "(stereo partly specified)", "values": [
      {"measurement": "ED50", "setting": "[2]", "value": 0.59, "unit": "mg/kg/day"},
      {"measurement": "inhibition in vivo at 25 mg/kg/day", "setting": "[5]", "value": 97, "unit": "%"}
    ]},
    {"compound": "COc1ccc([C@@H]2[C@@H](P(=O)(CCc3ccccc3)OC)C(=O)N2c2ccccc2)cc1", "note": "(stereo partly specified)", "values": [
      {"measurement": "Inhibition", "setting": "[8]", "value": 0, "unit": "%"}
    ]},
    {"compound": "O=C1[C@@H](SCCc2ccccc2)[C@@H](c2ccc(O)cc2)N1c1ccc(F)cc1", "values": [
      {"measurement": "inhibition in vivo at 1 mg/kg/day", "setting": "[3]", "value": 0, "unit": "%"}
    ]},
    {"compound": "COc1ccc([C@@H]2C(S(=O)(=O)CCc3ccccc3)C(=O)N2c2ccccc2)cc1", "note": "(stereo partly specified)", "values": [
      {"measurement": "inhibition in vivo at 25 mg/kg/day", "setting": "[5]", "value": 54, "unit": "%"}
    ]},
    {"compound": "COc1ccc([C@@H]2[C@@H](SCCc3ccccc3)C(=O)N2c2ccccc2)cc1", "values": [
      {"measurement": "ED50", "setting": "[2]", "value": 0.13, "unit": "mg/kg/day"},
      {"measurement": "inhibition in vivo at 1 mg/kg/day", "setting": "[3]", "value": 89, "unit": "%"}
    ]},
    {"compound": "COc1ccc([C@@H]2[C@@H]([S+]([O-])CCc3ccccc3)C(=O)N2c2ccccc2)cc1", "note": "(stereo in doubt; 26)", "values": [
      {"measurement": "ED50", "setting": "[2]", "value": 0.9, "unit": "mg/kg/day"},
      {"measurement": "Inhibition", "setting": "[3]", "value": 58, "unit": "%"}
    ]},
    {"compound": "COc1ccc([C@@H]2[C@@H]([S+]([O-])CCc3ccccc3)C(=O)N2c2ccccc2)cc1", "note": "(stereo in doubt; 27)", "values": [
      {"measurement": "ED50", "setting": "[2]", "value": 0.21, "unit": "mg/kg/day"},
      {"measurement": "Inhibition", "setting": "[3]", "value": 82, "unit": "%"}
    ]},
    {"compound": "O=C1[C@@H]([S+]([O-])CCc2ccccc2)[C@@H](c2ccc(O)cc2)N1c1ccc(F)cc1", "note": "(stereo in doubt; 37)", "values": [
      {"measurement": "inhibition in vivo at 1 mg/kg/day", "setting": "[3]", "value": 40, "unit": "%"}
    ]},
    {"compound": "O=C1[C@@H]([S+]([O-])CCc2ccccc2)[C@@H](c2ccc(O)cc2)N1c1ccc(F)cc1", "note": "(stereo in doubt; 38)", "values": [
      {"measurement": "Inhibition", "setting": "[3]", "value": 42, "unit": "%"}
    ]},
    {"compound": "COc1ccc([C@@H]2[C@@H](CCCc3ccccc3)C(=O)N2c2ccc(OC)cc2)cc1", "note": "[SCH-48461]", "values": [
      {"measurement": "ED50", "setting": "[6]", "value": 2.2, "unit": "mg/kg/day"}
    ]}
  ]
}
